According to ChEMBL document CHEMBL1629439, “High-throughput identification of antibacterials against methicillin-resistant Staphylococcus aureus (MRSA) and the transglycosylase” (Bioorg Med Chem, 2010):
Converted amounts (≈) assume the structure as drawn.

Columns and labels:
[1] = tested on: Pseudomonas aeruginosa; test: Antimicrobial activity against Pseudomonas aeruginosa ATCC 25619 after 18 to 24 hrs by alamar blue assay; assay type: functional; conditions: Pseudomonas aeruginosa, ATCC 25619; read-out: MIC
Outline: (§1)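 Broth microdilution per NCCLS in Mueller-Hinton broth, 8-point twofold dilutions, 384-well format. Exponential-phase cells at 5 × 10^5 cells/ml incubated with compound 18–24 h at 37 °C, then 20% Alamar blue added and fluorescence read. MIC90 taken as the lowest concentration preventing at least 90% bacterial growth.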

[2] = tested on: Acinetobacter baumannii; test: Antimicrobial activity against Acinetobacter baumannii ATCC 49139 after 18 to 24 hrs by alamar blue assay; assay type: functional; conditions: Acinetobacter baumannii, ATCC 49139; read-out: MIC; outline: as §1
[3] = tested on: Staphylococcus aureus; test: Antimicrobial activity against methicillin-resistant Staphylococcus aureus ATCC 33592 after 18 to 24 hrs by alamar blue assay; assay type: functional; conditions: Staphylococcus aureus, ATCC 33592; read-out: MIC
Outline: (§2)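 Broth microdilution per NCCLS standard, Mueller-Hinton broth, 8-point twofold dilutions; exponentially growing cells at 5 10^5 cells/ml with compound, 18–24 h at 37 C; 20% Alamar blue added, fluorescence read; MIC90 taken as lowest concentration preventing at least 90% growth.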

[4] = tested on: Mycolicibacterium smegmatis; test: Antimicrobial activity against Mycobacterium smegmatis BCRC 11565 after 18 to 24 hrs by alamar blue assay; assay type: functional; conditions: Mycolicibacterium smegmatis, BCRC 11565; read-out: MIC; outline: as §1
[5] = tested on: Escherichia coli; test: Antimicrobial activity against Escherichia coli ATCC […] after 18 to 24 hrs by alamar blue assay; assay type: functional; conditions: Escherichia coli; read-out: MIC; outline: as §1
[6] = tested on: Bacillus subtilis; test: Antimicrobial activity against Bacillus subtilis ATCC 23857 after 18 to 24 hrs by alamar blue assay; assay type: functional; outline: as §1
[7] = tested on: Serratia marcescens; test: Antimicrobial activity against Serratia marcescens ATCC 14756 after 18 to 24 hrs by alamar blue assay; assay type: functional; conditions: Serratia marcescens, ATCC 14756; read-out: MIC; outline: as §1
[8] = tested on: Stenotrophomonas maltophilia; test: Antimicrobial activity against Stenotrophomonas maltophilia ATCC 13637 after 18 to 24 hrs by alamar blue assay; assay type: functional; conditions: Stenotrophomonas maltophilia, ATCC 13637; read-out: MIC; outline: as §1
[9] = tested on: Staphylococcus aureus; test: Antimicrobial activity against Staphylococcus aureus ATCC 29213 after 18 to 24 hrs by alamar blue assay
[10] = tested on: Staphylococcus aureus; test: Antimicrobial activity against oxacillin- and methicillin-resistant Staphylococcus aureus isolate Sa-OXA-R2 after 18 to 24 hrs by alamar blue assay; assay type: functional; outline: as §2
[11] = tested on: Staphylococcus aureus; test: Antimicrobial activity against methicillin-resistant Staphylococcus aureus isolate NTUH4722 after 18 to 24 hrs by alamar blue assay; assay type: functional; outline: as §2

| Compound | MIC [1] | MIC [2] | MIC [3] | MIC [4] | MIC [5] | MIC [6] | MIC [7] | MIC [8] | MIC [9] | MIC [10] | MIC [11] |
| --- | --- | --- | --- | --- | --- | --- | --- | --- | --- | --- | --- |
| O=C(Nc1nnc(-c2ccc(Br)cc2)o1)c1cccc(F)c1 | > 256 µg/mL | > 256 µg/mL | 0.5 µg/mL (≈ 1.38 µM) | 0.5 µg/mL (≈ 1.38 µM) | > 256 µg/mL | 0.5 µg/mL (≈ 1.38 µM) | > 256 µg/mL | > 256 µg/mL | 2 µg/mL (≈ 5.52 µM) | 0.5 µg/mL (≈ 1.38 µM) | 0.5 µg/mL (≈ 1.38 µM) |
| O=C1c2cccc3cccc(c23)C(=O)N1CCN1CCN(CCc2ccccc2)CC1 | > 256 µg/mL | > 256 µg/mL | 1 µg/mL (≈ 2.42 µM) | 4 µg/mL (≈ 9.67 µM) | > 256 µg/mL | 4 µg/mL (≈ 9.67 µM) | > 256 µg/mL | > 256 µg/mL | 1 µg/mL (≈ 2.42 µM) | 0.5 µg/mL (≈ 1.21 µM) | 16 µg/mL (≈ 38.7 µM) |
| CCc1ccccc1NS(=O)(=O)c1ccc2c(c1)NC(C)CC(=O)S2 (configuration not stated) | > 256 µg/mL | > 256 µg/mL | 8 µg/mL (≈ 21.2 µM) | > 64 µg/mL | > 256 µg/mL | < 0.03 µg/mL | > 256 µg/mL | > 256 µg/mL | 2 µg/mL (≈ 5.31 µM) | > 64 µg/mL | 4 µg/mL (≈ 10.6 µM) |
| O=C(Nc1nnc(-c2ccc(Cl)cc2)o1)c1cccc(Br)c1 | > 256 µg/mL | > 256 µg/mL | 0.5 µg/mL (≈ 1.32 µM) | 0.5 µg/mL (≈ 1.32 µM) | > 256 µg/mL | 0.5 µg/mL (≈ 1.32 µM) | > 256 µg/mL | > 256 µg/mL | 0.5 µg/mL (≈ 1.32 µM) | 2 µg/mL (≈ 5.28 µM) | 2 µg/mL (≈ 5.28 µM) |
| Cn1c(/C=C/c2ccc([N+](=O)[O-])o2)nc2ccccc2c1=O | 2 µg/mL (≈ 6.73 µM) | > 256 µg/mL | 2 µg/mL (≈ 6.73 µM) | 1 µg/mL (≈ 3.36 µM) | 16 µg/mL (≈ 53.8 µM) | < 0.03 µg/mL | > 256 µg/mL | > 256 µg/mL | 1 µg/mL (≈ 3.36 µM) | 0.5 µg/mL (≈ 1.68 µM) | 1 µg/mL (≈ 3.36 µM) |
| Cc1ccc(NS(=O)(=O)c2ccc3c(c2)NCC(C)C(=O)S3)c(Br)c1 (configuration not stated) | > 256 µg/mL | > 256 µg/mL | 8 µg/mL (≈ 18.1 µM) | > 64 µg/mL | > 256 µg/mL | < 0.03 µg/mL | > 256 µg/mL | > 256 µg/mL | 2 µg/mL (≈ 4.53 µM) | > 64 µg/mL | 16 µg/mL (≈ 36.3 µM) |
| Cc1c(CC(=O)N[C@@H](C)C(=O)O)c(=O)oc2c(C)c3occ(-c4ccc(Cl)cc4)c3cc12 | > 256 µg/mL | > 256 µg/mL | 1.25 µg/mL (≈ 2.75 µM) | 1 µg/mL (≈ 2.2 µM) | > 256 µg/mL | > 64 µg/mL | > 256 µg/mL | > 256 µg/mL | 0.3 µg/mL (≈ 0.661 µM) | 1.25 µg/mL (≈ 2.75 µM) | 0.3 µg/mL (≈ 0.661 µM) |
| CCCc1ccc(C)c(Oc2ccc(Cl)cc2NC(=O)c2cc(Cl)cc(Br)c2O)c1 | 16 µg/mL (≈ 31.4 µM) | 16 µg/mL (≈ 31.4 µM) | 0.125 µg/mL (≈ 0.245 µM) | 0.5 µg/mL (≈ 0.982 µM) | 8 µg/mL (≈ 15.7 µM) | < 0.03 µg/mL | 16 µg/mL (≈ 31.4 µM) | 16 µg/mL (≈ 31.4 µM) | 0.25 µg/mL (≈ 0.491 µM) | 0.06 µg/mL (≈ 0.118 µM) | 0.06 µg/mL (≈ 0.118 µM) |
| CCc1c(C)nc(N2NC(C)=CC2NC(=O)c2ccccc2I)nc1O (configuration not stated) | > 256 µg/mL | > 256 µg/mL | 1 µg/mL (≈ 2.15 µM) | 0.25 µg/mL (≈ 0.537 µM) | > 256 µg/mL | 0.25 µg/mL (≈ 0.537 µM) | > 256 µg/mL | > 256 µg/mL | 0.5 µg/mL (≈ 1.07 µM) | 0.5 µg/mL (≈ 1.07 µM) | 0.5 µg/mL (≈ 1.07 µM) |
| O=C(Nc1cc(Cl)c(Cl)c(Cl)c1)c1cc(Br)cc(Br)c1O | 16 µg/mL (≈ 33.7 µM) | 16 µg/mL (≈ 33.7 µM) | 0.06 µg/mL (≈ 0.126 µM) | 0.5 µg/mL (≈ 1.05 µM) | 8 µg/mL (≈ 16.9 µM) | < 0.03 µg/mL | 16 µg/mL (≈ 33.7 µM) | 16 µg/mL (≈ 33.7 µM) | ≤ 0.03 µg/mL | ≤ 0.03 µg/mL | ≤ 0.03 µg/mL |
| O=C(Nc1cc(Cl)c(Cl)c(Cl)c1)c1cc(Cl)cc(Cl)c1O | 16 µg/mL (≈ 41.5 µM) | 16 µg/mL (≈ 41.5 µM) | 0.5 µg/mL (≈ 1.3 µM) | 0.5 µg/mL (≈ 1.3 µM) | 8 µg/mL (≈ 20.8 µM) | < 0.03 µg/mL | 16 µg/mL (≈ 41.5 µM) | 16 µg/mL (≈ 41.5 µM) | 0.125 µg/mL (≈ 0.324 µM) | 0.125 µg/mL (≈ 0.324 µM) | 1 µg/mL (≈ 2.59 µM) |
| CSc1nc2ccc(NC(=O)c3ccc([N+](=O)[O-])o3)cc2s1 | 128 µg/mL (≈ 382 µM) | 12 µg/mL (≈ 35.8 µM) | 1 µg/mL (≈ 2.98 µM) | 0.5 µg/mL (≈ 1.49 µM) | 256 µg/mL (≈ 763 µM) | 0.06 µg/mL (≈ 0.179 µM) | 32 µg/mL (≈ 95.4 µM) | 32 µg/mL (≈ 95.4 µM) | 1 µg/mL (≈ 2.98 µM) | 1 µg/mL (≈ 2.98 µM) | 1 µg/mL (≈ 2.98 µM) |
